Measurements as given in ChEMBL document CHEMBL5321283, “Structure-Activity Relationships of the Antimicrobial Peptide Natural Product Apidaecin” (J Med Chem, 2023).
In brackets after ≈: the same amount, converted by molar mass. Activity calls are given as the source filed them. No cut-off for these calls is given here. *1 amine or outer side, *2 acyl side, *3 side chain or, on linkers, in order; H or OH if unused. Where a SMILES comes first, the peptide text is derived from it. [ ]: non-standard residue; d: D form. The star is where a group is joined. Orn(α-tetramethylguanidino) = CN(C)C(=N[C@@H](CCCN)C(=O)*)N(C)C; X1 = N=C(N)NCCC[C@H](NC(=S)[C@@H]1CCCN1[*:1])C(=O)[*:2]; Phe(4-F) = N[C@@H](Cc1ccc(F)cc1)C(=O)O; Arg(Me) = CNC(=N)NCCC[C@H](N)C(=O)O; Hyp = O=C(O)[C@@H]1C[C@@H](O)CN1; hArg = N=C(N)NCCCC[C@H](N)C(=O)O; Cha = N[C@@H](CC1CCCCC1)C(=O)O; Cit = NC(=O)NCCC[C@H](N)C(=O)O; NMeL = CN[C@@H](CC(C)C)C(=O)O

What was measured:
[1] = tested on: Escherichia coli; assay: Antibacterial activity against Escherichia coli BL21 harboring sbmA mutant assessed as bacterial growth inhibition by broth microdilution assay; format: functional
[2] = tested on: Escherichia coli; assay: Antibacterial activity against Escherichia coli BL21 harboring RF2 (R262C) mutant assessed as bacterial growth inhibition by broth microdilution assay; format: functional
[3] = tested on: Escherichia coli; assay: Potency index, ratio of Api-137 MIC to test compound MIC for antibacterial activity against Escherichia coli BL21 assessed as bacterial growth inhibition by broth microdilution assay; format: functional
[4] = tested on: Escherichia coli; assay: Antibacterial activity against Escherichia coli BL21 assessed as bacterial growth inhibition by broth microdilution assay; format: functional
[5] = tested on: Escherichia coli; assay: Induction of stop-codon readthrough in Escherichia coli BL21 carrying pRXG (UGA) reporter incubated for 18 hrs by imaging analysis; format: functional
How it was run: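 Lawn spread on M9 agar with 0.2 mM IPTG and kanamycin, then dried. 2 μL drops of 0.2 mM peptide applied; 1 μL chloramphenicol (1 mg/mL) as negative control. ~18 h, 37 °C; RFP (Cy3) and GFP (Cy2) imaged.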

[6] = tested on: Escherichia coli; assay: Antibacterial activity against Escherichia coli BL21 harboring RF2 (Q280L) mutant assessed as bacterial growth inhibition by broth microdilution assay; format: functional
[7] = Stability in human plasma assessed as parent compound remaining measured after 2 hrs; format: ADME, cell-free; conditions: read-out: Stability

SMILES | MIC [1] [µM] | MIC [2] [µM] | Ratio [3] | MIC [4] [µM] | Activity [5] | MIC [6] [µM] | remaining at 2 h [7] [%]
CC[C@H](C)[C@H](NC(=O)[C@H](Cc1ccc(O)cc1)NC(=O)[C@@H](NC(=O)[C@@H]1CCCN1C(=O)[C@H](CCCNC(=N)N)NC(=O)[C@H](CC(N)=O)NC(=O)[C@H](CC(N)=O)NC(=O)[C@H](CCCN)N=C(N(C)C)N(C)C)C(C)C)C(=O)N1CCC[C@H]1C(=O)N[C@@H](CCCNC(=N)N)C(=O)N1CCC[C@H]1C(=O)N[C@@H](CCCNC(=N)N)C(=O)N1CCC[C@H]1C(=O)N1CCC[C@H]1C(=O)N[C@@H](Cc1c[nH]cn1)C(=O)N1CCC[C@H]1C(=O)N[C@@H](CCCNC(=N)NC)C(=O)N[C@@H](CC(C)C)C(=O)O ({Orn(α-tetramethylguanidino)}-NNRPVYIPRPRPPHP[Arg(Me)]L-OH) | > 25 | > 25 | 1 | 0.3 (≈ 0.692 µg/mL) | Active | 25 (≈ 57.6 µg/mL) | –
CC[C@H](C)[C@H](NC(=O)[C@H](Cc1ccc(F)cc1)NC(=O)[C@@H](NC(=O)[C@@H]1C[C@@H](O)CN1C(=O)[C@H](CCCNC(=N)N)NC(=O)[C@H](CC(N)=O)NC(=O)[C@H](CC(N)=O)NC(=O)[C@H](CCCN)N=C(N(C)C)N(C)C)C(C)C)C(=O)N1CCC[C@H]1C(=O)N[C@@H](CCCNC(=N)N)C(=O)N1CCC[C@H]1C(=O)N[C@@H](CCCNC(=N)N)C(=O)N1CCC[C@H]1C(=O)N1CCC[C@H]1C(=O)N[C@@H](Cc1c[nH]cn1)C(=O)N1CCC[C@H]1C(=O)N[C@@H](CCCNC(=N)NC)C(=O)N(C)[C@@H](CC(C)C)C(=O)O ({Orn(α-tetramethylguanidino)}-NNR[Hyp]V[Phe(4-F)]IPRPRPPHP[Arg(Me)][NMeL]-OH) | > 25 | 6.2 (≈ 14.5 µg/mL) | – | – | Active | – | ~80
CC[C@H](C)[C@H](NC(=O)[C@H](Cc1ccc(O)cc1)NC(=O)[C@@H](NC(=O)[C@@H]1CCCN1C(=O)[C@H](CCCNC(=N)N)NC(=O)[C@H](CC(N)=O)NC(=O)[C@H](CC(N)=O)NC(=O)[C@H](CCCN)N=C(N(C)C)N(C)C)C(C)C)C(=O)N1CCC[C@H]1C(=O)N[C@@H](CCCNC(=N)N)C(=O)N1CCC[C@H]1C(=O)N[C@@H](CCCNC(=N)N)C(=O)N1CCC[C@H]1C(=O)N1CCC[C@H]1C(=O)N[C@@H](Cc1c[nH]cn1)C(=O)N1CCC[C@H]1C(=O)N[C@@H](CCCNC(=N)N)C(=O)N(C)[C@@H](CC(C)C)C(=O)O ({Orn(α-tetramethylguanidino)}-NNRPVYIPRPRPPHPR[NMeL]-OH) | > 25 | > 25 | – | – | Active | – | ~80
CC[C@H](C)[C@H](NC(=O)[C@H](Cc1ccc(O)cc1)NC(=O)[C@@H](NC(=O)[C@@H]1CCCN1C(=O)[C@H](CCCNC(=N)N)NC(=O)[C@H](CC(N)=O)NC(=O)[C@H](CC(N)=O)NC(=O)[C@H](CCCN)N=C(N(C)C)N(C)C)C(C)C)C(=O)N1CCC[C@H]1C(=O)N[C@@H](CCCNC(=N)N)C(=O)N1CCC[C@H]1C(=O)N[C@@H](CCCNC(=N)N)C(=O)N1CCC[C@H]1C(=O)N1CCC[C@H]1C(=O)N[C@@H](Cc1c[nH]cn1)C(=O)N1CCC[C@H]1C(=O)N[C@@H](CCCNC(N)=O)C(=O)N[C@@H](CC(C)C)C(=O)O ({Orn(α-tetramethylguanidino)}-NNRPVYIPRPRPPHP[Cit]L-OH) | – | – | 128 | 20 (≈ 45.9 µg/mL) | – | – | –
CC[C@H](C)[C@H](NC(=O)[C@H](Cc1ccc(OC)cc1)NC(=O)[C@@H](NC(=O)[C@@H]1CCCN1C(=O)[C@H](CCCNC(=N)N)NC(=O)[C@H](CC(N)=O)NC(=O)[C@H](CC(N)=O)NC(=O)[C@H](CCCN)N=C(N(C)C)N(C)C)C(C)C)C(=O)N1CCC[C@H]1C(=O)N[C@@H](CCCNC(=N)N)C(=O)N1CCC[C@H]1C(=O)N[C@@H](CCCNC(=N)N)C(=O)N1CCC[C@H]1C(=O)N1CCC[C@H]1C(=O)N[C@@H](Cc1c[nH]cn1)C(=O)N1CCC[C@H]1C(=O)N[C@@H](CCCNC(=N)N)C(=O)N[C@@H](CC(C)C)C(=O)O ({Orn(α-tetramethylguanidino)}-NNRPVY(Me)IPRPRPPHPRL-OH) | – | – | 4 | 1.5 (≈ 3.46 µg/mL) | – | – | –
CC[C@H](C)[C@H](NC(=O)[C@H](Cc1ccc(O)cc1)NC(=O)[C@@H](NC(=O)[C@@H]1CCCN1C(=O)[C@H](CCCNC(=N)N)NC(=O)[C@H](CC(N)=O)NC(=O)[C@H](CC(N)=O)NC(=O)[C@H](CCCN)N=C(N(C)C)N(C)C)C(C)C)C(=O)N1CCC[C@H]1C(=O)N[C@@H](CCCNC(=N)N)C(=O)N1CCC[C@H]1C(=O)N[C@@H](CCCNC(=N)N)C(=O)N1CCC[C@H]1C(=O)N1CCC[C@H]1C(=O)N[C@@H](Cc1c[nH]cn1)C(=O)N1CCC[C@H]1C(=S)N[C@@H](CCCNC(=N)N)C(=O)N[C@@H](CC(C)C)C(=O)O ({Orn(α-tetramethylguanidino)}-NNRPVYIPRPRPPH[X1]L-OH) | – | – | 4 | 0.62 (≈ 1.43 µg/mL) | – | – | –
CC[C@H](C)[C@H](NC(=O)[C@H](Cc1ccc(O)cc1)NC(=O)[C@@H](NC(=O)[C@@H]1CCCN1C(=O)[C@H](CCCNC(=N)N)NC(=O)[C@H](CC(N)=O)NC(=O)[C@H](CC(N)=O)NC(=O)[C@H](CCCN)N=C(N(C)C)N(C)C)C(C)C)C(=O)N1CCC[C@H]1C(=O)N[C@@H](CCCNC(=N)N)C(=O)N1CCC[C@H]1C(=O)N[C@@H](CCCNC(=N)N)C(=O)N1CCC[C@H]1C(=O)N1CCC[C@H]1C(=O)N[C@@H](Cc1c[nH]cn1)C(=O)N1C[C@H](O)C[C@H]1C(=O)N[C@@H](CCCNC(=N)N)C(=O)N[C@@H](CC(C)C)C(=O)O ({Orn(α-tetramethylguanidino)}-NNRPVYIPRPRPPH[Hyp]RL-OH) | – | – | 2 | 0.3 (≈ 0.692 µg/mL) | – | – | –
CC[C@H](C)[C@H](NC(=O)[C@H](CC1CCCCC1)NC(=O)[C@@H](NC(=O)[C@@H]1CCCN1C(=O)[C@H](CCCNC(=N)N)NC(=O)[C@H](CC(N)=O)NC(=O)[C@H](CC(N)=O)NC(=O)[C@H](CCCN)N=C(N(C)C)N(C)C)C(C)C)C(=O)N1CCC[C@H]1C(=O)N[C@@H](CCCNC(=N)N)C(=O)N1CCC[C@H]1C(=O)N[C@@H](CCCNC(=N)N)C(=O)N1CCC[C@H]1C(=O)N1CCC[C@H]1C(=O)N[C@@H](Cc1c[nH]cn1)C(=O)N1CCC[C@H]1C(=O)N[C@@H](CCCNC(=N)N)C(=O)N[C@@H](CC(C)C)C(=O)O ({Orn(α-tetramethylguanidino)}-NNRPV[Cha]IPRPRPPHPRL-OH) | – | – | 2 | 0.75 (≈ 1.71 µg/mL) | – | – | –
CC[C@H](C)[C@H](NC(=O)[C@H](Cc1ccc(O)cc1)NC(=O)[C@@H](NC(=O)[C@@H]1CCCN1C(=O)[C@H](CCCNC(=N)N)NC(=O)[C@H](CC(N)=O)NC(=O)[C@H](CC(N)=O)NC(=O)[C@H](CCCN)N=C(N(C)C)N(C)C)C(C)C)C(=O)N1CCC[C@H]1C(=O)N[C@@H](CCCNC(=N)N)C(=O)N1CCC[C@H]1C(=O)N[C@@H](CCCNC(=N)N)C(=O)N1CCC[C@H]1C(=O)N1CCC[C@H]1C(=O)N[C@@H](Cc1c[nH]cn1)C(=O)N1CCC[C@H]1C(=O)N[C@@H](CCCNC(=N)N)C(=O)N[C@@H](CC(C)C)C(=O)O ({Orn(α-tetramethylguanidino)}-NNRPVYIPRPRPPHPRL-OH) | > 25 | > 25 | 1 | 0.16 (≈ 0.367 µg/mL) | – | > 25 | ~80
CC[C@H](C)[C@H](NC(=O)[C@H](Cc1ccc(O)cc1)NC(=O)[C@@H](NC(=O)[C@@H]1CCCN1C(=O)[C@H](CCCNC(=N)N)NC(=O)[C@H](CC(N)=O)NC(=O)[C@H](CC(N)=O)NC(=O)[C@H](CCCN)N=C(N(C)C)N(C)C)C(C)C)C(=O)N1CCC[C@H]1C(=O)N[C@@H](CCCNC(=N)N)C(=O)N1CCC[C@H]1C(=O)N[C@@H](CCCNC(=N)N)C(=O)N1CCC[C@H]1C(=O)N1CCC[C@H]1C(=O)N[C@@H](CC1CCCCC1)C(=O)N1CCC[C@H]1C(=O)N[C@@H](CCCNC(=N)N)C(=O)N[C@@H](CC(C)C)C(=O)O ({Orn(α-tetramethylguanidino)}-NNRPVYIPRPRPP[Cha]PRL-OH) | – | – | 32 | 5 (≈ 11.5 µg/mL) | – | – | –
CC[C@H](C)[C@H](NC(=O)[C@H](Cc1ccc(O)cc1)NC(=O)[C@@H](NC(=O)[C@@H]1CCCN1C(=O)[C@H](CCCNC(=N)N)NC(=O)[C@H](CC(N)=O)NC(=O)[C@H](CC(N)=O)NC(=O)[C@H](CCCN)N=C(N(C)C)N(C)C)C(C)C)C(=O)N1CCC[C@H]1C(=O)N[C@@H](CCCNC(=N)N)C(=O)N1CCC[C@H]1C(=O)N[C@@H](CCCNC(=N)N)C(=O)N1CCC[C@H]1C(=O)N1CCC[C@H]1C(=O)N[C@@H](Cc1c[nH]cn1)C(=O)N1CCC[C@H]1C(=O)N[C@@H](CCCCNC(=N)N)C(=O)N[C@@H](CC(C)C)C(=O)O ({Orn(α-tetramethylguanidino)}-NNRPVYIPRPRPPHP[hArg]L-OH) | – | – | 16 | 2.5 (≈ 5.76 µg/mL) | – | – | –
CC[C@H](C)[C@H](NC(=O)[C@H](Cc1ccc(O)cc1)NC(=O)[C@@H](NC(=O)[C@@H]1CCCN1C(=O)[C@H](CCCNC(=N)N)NC(=O)[C@H](CC(N)=O)NC(=O)[C@H](CC(N)=O)NC(=O)[C@H](CCCN)N=C(N(C)C)N(C)C)C(C)C)C(=O)N1CCC[C@H]1C(=O)N[C@@H](CCCNC(=N)N)C(=O)N1CCC[C@H]1C(=O)N[C@@H](CCCNC(=N)N)C(=O)N1C[C@H](O)C[C@H]1C(=O)N1CCC[C@H]1C(=O)N[C@@H](Cc1c[nH]cn1)C(=O)N1CCC[C@H]1C(=O)N[C@@H](CCCNC(=N)N)C(=O)N[C@@H](CC(C)C)C(=O)O ({Orn(α-tetramethylguanidino)}-NNRPVYIPRPR[Hyp]PHPRL-OH) | – | – | 2 | 0.16 (≈ 0.369 µg/mL) | – | – | –
